According to the RNAGym collection of RNA variant scans (doi:10.1126/science.aae0568):
Fewer inactive variants are shown than the library holds.

B1: tRNA (parent)
chain: GUUCCGUUGGCGUAAUGGUAACGCGUCUCCCUCCUAAGGAGAAGACUGCGGGUUCGAGUCCCGUACGGAACG

Variants of: B1
Experiment: yeast fitness relative to wild type (ratio to wild type); higher = fitter; tRNA-Arg(CCU), competitive growth, 37 C, YPD
Method in brief: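 Amplicons of the tRNA-Arg(CCU) gene were sequenced, 100-nucleotide paired-end, from the start population and from each end population of a pooled yeast competition. The competition, in six parallel replicates, lasted 24 hours in YPD at 37°C. Fitness relative to wild type was calculated from changes in genotype frequencies. Genotypes had to have ≥ 100 starting reads, and estimates < 0.5 were set to 0.5.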

Row | Variant | yeast fitness
1 | GUUCCGUUGGCGUAAUGGUCAGGCGUCUCCCUCGUAAGGAGAAAACUGCGGGUUCGAGUCCCGUUCGGAACG [A20C C22G C34G G44A A65U] | 0.569
2 | GUUCCGUUGGCGUAAUGGUCAUGCGUCUCCCUCCUAAGGAGAAGACUGCGGGUUCGAGUCCCGUACGGAACG [A20C C22U] | 0.729
3 | GUUCCGUUGGCGUAAUGGUCAUGCGUCUCCCUCCUAAGGUGAAGACUGCGGGUUCGAGUCCCGUACGGAACG [A20C C22U A40U] | ≤ 0.5
4 | GUUCCGUUGGCGUAAUGGUCAUGCGUCUCCCUCCUAAGGAGAUGACUGCGGGUUCGAGUCCCGUACGGCACG [A20C C22U A43U A69C] | ≤ 0.5
5 | GUUCCGUUGGCGUAAUGGUCAUGCGUCUCCCUCCUAAGGAGAAGACUGCGGGUUCGAGUCCCGUGCGGAACG [A20C C22U A65G] | 0.596
6 | GUUCCGUUGGCGUAAUGGUCAUGCGUCUGCCUCCUAAGGACAAGACUGGGGGAUCGAGUCCCGUACGGAACG [A20C C22U C29G G41C C49G U53A] | ≤ 0.5
7 | GUUCCGUUGGCGUAAUGGUCAUGCGUCUGCCUCCUAAGGACAAGACUGGGGGAUCGAGUCCCGUAUGGAACG [A20C C22U C29G G41C C49G U53A C66U] | ≤ 0.5
8 | GUUCCGUUGGCGUAAUGGUCAUGCGUCUCCCUUCUAAGGAGAAGACUGCGGGUUCGAGUCCCGUACGGAACG [A20C C22U C33U] | 0.542
9 | GUUCCGUUGGCGUAAUGGUCAUGCGUCUCCCUUCUAAGGAGAAGACUGCGGGUUCGAGUCCCGUAAGGAACG [A20C C22U C33U C66A] | ≤ 0.5
10 | GUUCCGUUGGCGUAAUGGUCAUGCGUCUCCCUCUGAAGGAGAAGACUGCGGGUUCGAGUCCCGUACGGAACG [A20C C22U C34U U35G] | ≤ 0.5
11 | GUUCCGUUGGCGUAAUGGUCAUGCGUCUCCCUCUGAAGGAGAAGACCGCGGGUUCGAGUCCCGUCCGGAACG [A20C C22U C34U U35G U47C A65C] | ≤ 0.5
12 | GUUCCGUUGGCGUAAUGGUCAUGCGCCUCCCUCCUAAGGAGAAGAGUGUGGGUUCGAGUCCCGUACGGCACG [A20C C22U U26C C46G C49U A69C] | ≤ 0.5
13 | GUUCCGUUGGCGUAAUGGUCACGAGUCUCCCUCCUAAGGAGAAGACUGCGGGUUCGAGUCCCGUACGGAACG [A20C C24A] | 0.751
14 | GUUCCGUUGGCGUAAUGGUCACGAGUCUCCCUCCUCAGGAGAAGACUCCGGGUUCGAGUCCCGUACGGAACG [A20C C24A A36C G48C] | ≤ 0.5
15 | GUUCCGUUGGCGUAAUGGUCACGAGUCUGCCUCGUAAGGAGAAGACUGCGGGUUCAAGUCCCGUGCGGCACG [A20C C24A C29G C34G G56A A65G A69C] | 0.856
16 | GUUCCGUUGGCGUAAUGGUCACGAGUCUUCCUCCUAAGGAGAAGACUGCGGGUUCGAGUCCCCUACGGAACG [A20C C24A C29U G63C] | ≤ 0.5
17 | GUUCCGUUGGCGUAAUGGUCACGAGUCUCCCUCCUAAGGAGAAGACUGCGGGUUCGAGUGCCGUACGGAACG [A20C C24A C60G] | ≤ 0.5
18 | GUUCCGUUGGCGUAAUGGUCACGGGUCUCCCUCCUAAGGAGAAGACUGCGGGUUCGAGUCCCGUACGGUACG [A20C C24G A69U] | ≤ 0.5
19 | GUUCCGUUGGCGUAAUGGUCACGGGUUUCCGUCCUAAGGAGAAGACUGCGGGUUCGAGUCCCGUCCGGAACG [A20C C24G C27U C31G A65C] | ≤ 0.5

Row | Variant | yeast fitness
20 | GUUCCGUUGGCGUAAUGGUCACGGGUCUGCCUCCUAAGGAGAAGACUGCGGGUUCGAGUCCCGUGCGGAACG [A20C C24G C29G A65G] | ≤ 0.5
21 | GUUCCGUUGGCGUAAUGGUCACGGGUCUCCCUCCUAAGCAGAAGACUGCGGGUUCGAGUCCCGUACGCAACG [A20C C24G G39C G68C] | ≤ 0.5
22 | GUUCCGUUGGCGUAAUGGUCACGGGUCUCCCUCCUAAGGAGAAGACUGCGGGUUCAAGUCCAGUACGGAACG [A20C C24G G56A C62A] | ≤ 0.5
23 | GUUCCGUUGGCGUAAUGGUCACGUGUCUCCCUCCUAAGGAGAAGACUGCGGGUUCGAGUCCCGUACGGAACG [A20C C24U] | 0.798
24 | GUUCCGUUGGCGUAAUGGUCACGUGUCUCCCUCCUAAGGGGUAGACUGCACGUUCGAGUCCCGUACGGACCG [A20C C24U A40G A42U G50A G51C A70C] | ≤ 0.5
25 | GUUCCGUUGGCGUAAUGGUCACGUGUCUCCCUCCUAAGGAGCAGACUGCGGGUUGGAGUCCCGUACGGAACG [A20C C24U A42C C55G] | ≤ 0.5
26 | GUUCCGUUGGCGUAAUGGUCACGUGUCUCCCUCCUAAGGAGUAGACUGCGGGUUCGAGCCCCGUACGGUACG [A20C C24U A42U U59C A69U] | 0.535
27 | GUUCCGUUGGCGUAAUGGUCACGUGUCUCCCUCCUAAGGAGUAGACUGCGGGUUCGAGCCCUGUACGGAACG [A20C C24U A42U U59C C62U] | ≤ 0.5
28 | GUUCCGUUGGCGUAAUGGUCACGUGUCUCCCUCCUAAGGAGACGACUGCGGGUUCGAGUCCCGUACGGAACG [A20C C24U A43C] | ≤ 0.5
29 | GUUCCGUUGGCGUAAUGGUCACGUGUCUCCCUCGUAAGGAGAAGACUGCGGGUUCGAGUCCCGUACGGAACG [A20C C24U C34G] | 0.506
30 | GUUCCGUUGGCGUAAUGGUCACGUGUCUCCCUCCUAAGGAGAAGACUGCGGGUUGGAGUCCCGUACGGAACG [A20C C24U C55G] | 0.643
31 | GUUCCGUUGGCGUAAUGGUCACGUGUCUCCCUCCUAAGGAGAAGACUGCGGGUUUGAGUCCCGUACGGAACG [A20C C24U C55U] | ≤ 0.5
32 | GUUCCGUUGGCGUAAUGGUCACGUGUCUCCCUCCUAAGGAGAAGACUGCGGGUUCGAGUCCCGUAUGGAACG [A20C C24U C66U] | ≤ 0.5
33 | GUUCCGUUGGCGUAAUGGUCACGUGUCUCCCUCCUAAGGAGAAGACAGCGGGUUCGAGUCCCGUACCGAACG [A20C C24U U47A G67C] | ≤ 0.5
34 | GUUCCGUUGGCGUAAUGGUCACGCGUAUCAUUCCUAAGGAGAAGACUGCGGAUUCGAGUCCCGUACGGAACG [A20C C27A C30A C31U G52A] | ≤ 0.5
35 | GUUCCGUUGGCGUAAUGGUCACGCGUAUCCCUCCUAAGGAGAAGACUGCGGCUUCGAGUCCCGUACGGAACG [A20C C27A G52C] | 0.595
36 | GUUCCGUUGGCGUAAUGGUCACGCGUGUCCCUCCUAAGGAGAAGACUGCGGGUUCGCGUCCCGUACGGAACG [A20C C27G A57C] | ≤ 0.5
37 | GUUCCGUUGGCGUAAUGGUCACGCGUGUCCCUCCUAAGGAGAAGACUGAGGGUUCGAGUCCCGUACGGAACG [A20C C27G C49A] | ≤ 0.5
38 | GUUCCGUUGGCGUAAUGGUCACGCGUUUCCCUCCUAAGGAGAAGACUGCGGGUUCGAGUCCCGUACGGAACG [A20C C27U] | 1.02
